For one molecule, inhibition results are on record in ChEMBL document CHEMBL2321737, “Selective inhibition of glycosyltransferases by bivalent imidazolium salts” (Bioorg Med Chem, 2013).

Assay [1] concerns the target Beta-1,3-galactosyltransferase 5 (Homo sapiens) (UniProt Q9Y2C3). Briefly: Inhibition of human recombinant soluble His-tagged beta3-GalT5 expressed in insect cells using GlcNAcbeta-Bn as substrate at 0.5 mM after 1 hr in presence of phosphatidylcholine.
Assay [2] concerns the target Glycoprotein-N-acetylgalactosamine 3-beta-galactosyltransferase 1 (Homo sapiens) (UniProt Q9NS00). The assay is described as follows: Inhibition of human C1GalT Gal-transferase using GalNAcalpha-Bn as substrate at 0.5 mM after 1 hr in presence of phosphatidylcholine.
The target in assay [3] is Beta-1,3-galactosyltransferase 5 (Homo sapiens) (UniProt Q9Y2C3). The assay is described as follows: Inhibition of human recombinant soluble His-tagged beta3-GalT5 expressed in insect cells using GlcNAcbeta-Bn as substrate at 0.5 mM after 1 hr in presence of triton X-100.
Sequence of Beta-1,3-galactosyltransferase 5 (Homo sapiens) (Q9Y2C3 whole entry, looked up): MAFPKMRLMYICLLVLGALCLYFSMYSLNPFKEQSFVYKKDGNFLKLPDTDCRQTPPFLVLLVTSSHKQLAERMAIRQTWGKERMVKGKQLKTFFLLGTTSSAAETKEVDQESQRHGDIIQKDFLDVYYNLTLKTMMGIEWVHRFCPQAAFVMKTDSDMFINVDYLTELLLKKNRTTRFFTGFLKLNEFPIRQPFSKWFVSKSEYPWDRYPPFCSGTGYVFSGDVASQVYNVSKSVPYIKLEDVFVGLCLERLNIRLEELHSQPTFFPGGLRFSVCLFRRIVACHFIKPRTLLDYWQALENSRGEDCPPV
Assay [4] addresses T1, Beta-1,3-galactosyl-O-glycosyl-glycoprotein beta-1,6-N-acetylglucosaminyltransferase (Homo sapiens) (UniProt Q02742).
T1 sequence (whole entry): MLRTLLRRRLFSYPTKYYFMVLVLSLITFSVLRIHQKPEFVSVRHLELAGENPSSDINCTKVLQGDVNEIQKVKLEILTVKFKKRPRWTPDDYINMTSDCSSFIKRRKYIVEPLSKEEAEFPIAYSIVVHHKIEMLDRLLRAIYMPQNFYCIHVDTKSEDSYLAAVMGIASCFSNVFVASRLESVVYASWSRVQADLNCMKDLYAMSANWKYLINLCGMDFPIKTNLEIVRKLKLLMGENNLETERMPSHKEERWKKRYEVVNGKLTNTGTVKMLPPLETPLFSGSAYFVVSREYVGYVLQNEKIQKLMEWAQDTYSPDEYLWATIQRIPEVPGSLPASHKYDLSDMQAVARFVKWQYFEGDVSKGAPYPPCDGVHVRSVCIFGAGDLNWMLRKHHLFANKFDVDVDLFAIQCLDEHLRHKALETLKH
Briefly: Inhibition of human C2GnT1 using Galbeta3GalNAcalpha-Bn as substrate at 0.5 mM after 1 hr in presence of phosphatidylcholine.

The target in assay [5] is T2, Acetylgalactosaminyl-O-glycosyl-glycoprotein beta-1,3-N-acetylglucosaminyltransferase (Homo sapiens) (UniProt Q6ZMB0).
T2 sequence (whole entry): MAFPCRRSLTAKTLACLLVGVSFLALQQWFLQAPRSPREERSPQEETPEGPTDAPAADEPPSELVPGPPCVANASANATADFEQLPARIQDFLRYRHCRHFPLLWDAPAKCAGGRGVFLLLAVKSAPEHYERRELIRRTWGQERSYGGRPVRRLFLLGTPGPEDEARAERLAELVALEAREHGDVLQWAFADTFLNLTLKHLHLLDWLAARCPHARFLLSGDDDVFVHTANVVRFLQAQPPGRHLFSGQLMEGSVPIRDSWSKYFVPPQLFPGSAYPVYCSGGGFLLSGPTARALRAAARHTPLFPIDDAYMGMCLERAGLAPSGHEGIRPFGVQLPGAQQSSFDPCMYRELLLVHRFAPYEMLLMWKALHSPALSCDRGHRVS
Briefly: Inhibition of human B3GnT6 using GalNAcalpha-Bn as substrate at 0.5 mM after 1 hr in presence of phosphatidylcholine.

The target of assay [6] is T3, Beta-1,4-galactosyltransferase 1 (Bos taurus) (UniProt P08037).
T3 sequence (whole entry): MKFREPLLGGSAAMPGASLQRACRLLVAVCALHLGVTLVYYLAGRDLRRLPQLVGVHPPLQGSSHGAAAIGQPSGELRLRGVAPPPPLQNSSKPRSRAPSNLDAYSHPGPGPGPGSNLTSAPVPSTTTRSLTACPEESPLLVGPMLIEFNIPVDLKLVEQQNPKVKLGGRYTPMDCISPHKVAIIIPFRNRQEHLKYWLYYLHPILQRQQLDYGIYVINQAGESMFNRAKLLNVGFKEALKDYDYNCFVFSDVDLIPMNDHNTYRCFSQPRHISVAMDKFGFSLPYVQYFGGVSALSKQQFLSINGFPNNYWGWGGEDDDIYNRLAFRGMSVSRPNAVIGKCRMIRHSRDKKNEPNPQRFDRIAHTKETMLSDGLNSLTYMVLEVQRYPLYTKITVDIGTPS
Briefly: Inhibition of bovine milk beta4-GalT1 using GlcNAcbeta-Bn as substrate at 0.5 mM after 1 hr relative to control. The method in brief:
(§1)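 Single point at 0.5 mM bis-imidazolium salt, 10% ethanol. Acceptor 0.5 mM GlcNAcβ-Bn, donor 0.5 mM UDP-Gal. […] Enzyme: 0.34 µg His-tagged human β4-GalT1 from BL21, or bovine milk β4-GalT1. Mean ± SD of replicates.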

Assay [7] deals with T4, Alpha-1,6-mannosyl-glycoprotein 2-beta-N-acetylglucosaminyltransferase (Homo sapiens) (UniProt Q10469).
T4 sequence (whole entry): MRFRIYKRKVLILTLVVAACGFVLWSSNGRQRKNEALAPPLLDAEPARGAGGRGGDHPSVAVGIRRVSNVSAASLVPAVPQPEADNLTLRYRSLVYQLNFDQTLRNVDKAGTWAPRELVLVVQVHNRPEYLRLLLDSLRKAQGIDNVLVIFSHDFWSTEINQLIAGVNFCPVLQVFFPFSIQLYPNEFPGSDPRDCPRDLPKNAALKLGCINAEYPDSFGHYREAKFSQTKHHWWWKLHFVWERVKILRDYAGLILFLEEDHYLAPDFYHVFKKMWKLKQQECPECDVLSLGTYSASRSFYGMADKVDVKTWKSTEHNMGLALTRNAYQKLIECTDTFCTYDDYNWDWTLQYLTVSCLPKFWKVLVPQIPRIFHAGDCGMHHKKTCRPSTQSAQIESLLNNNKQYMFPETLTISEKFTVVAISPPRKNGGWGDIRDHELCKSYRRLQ
The assay is described as follows: Inhibition of human GNT2 […] using GnMan3-octyl as substrate at 0.5 mM after 1 hr in presence of phosphatidylcholine.

The species entered for another assay is Homo sapiens. The assay is described as follows: Inhibition of human C2GnT2 using Galbeta3GalNAcalpha-Bn as substrate at 0.5 mM after 1 hr in presence of phosphatidylcholine.
Assay [8] concerns the target T5, Beta-1,4-galactosyltransferase 1 (Homo sapiens) (UniProt P15291).
T5 sequence (whole entry): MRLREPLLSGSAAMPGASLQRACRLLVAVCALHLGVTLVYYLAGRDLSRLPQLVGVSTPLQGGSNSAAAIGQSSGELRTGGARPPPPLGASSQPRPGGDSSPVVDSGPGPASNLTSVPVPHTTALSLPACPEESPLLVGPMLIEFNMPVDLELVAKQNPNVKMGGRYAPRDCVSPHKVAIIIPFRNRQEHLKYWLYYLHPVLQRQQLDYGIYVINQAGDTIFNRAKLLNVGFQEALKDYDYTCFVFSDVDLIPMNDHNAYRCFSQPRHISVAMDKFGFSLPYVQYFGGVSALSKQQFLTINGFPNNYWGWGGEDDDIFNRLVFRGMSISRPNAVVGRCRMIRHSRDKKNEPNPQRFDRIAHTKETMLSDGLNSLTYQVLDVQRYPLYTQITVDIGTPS
The assay is described as follows: Inhibition of human recombinant soluble His-tagged beta4-GalT1 expressed in Escherichia coli BL21 using GlcNAcbeta-Bn as substrate at 0.5 mM after 1 hr relative to control. The method in brief:
as §1

By inhibition is commonly meant the drop in the measured response relative to a control, in per cent.

Molecules are shown by their SMILES. Values joined by “and” are separate entries in the source; they are usually repeats but may differ in a detail not shown here. Identical values can stand only once. Active and inactive are the calls of the source. The rule behind the calls is not given here. Where only a bound is given, the exact number is not on record here.

Sequence of Glycoprotein-N-acetylgalactosamine 3-beta-galactosyltransferase 1 (Homo sapiens) (Q9NS00 whole entry): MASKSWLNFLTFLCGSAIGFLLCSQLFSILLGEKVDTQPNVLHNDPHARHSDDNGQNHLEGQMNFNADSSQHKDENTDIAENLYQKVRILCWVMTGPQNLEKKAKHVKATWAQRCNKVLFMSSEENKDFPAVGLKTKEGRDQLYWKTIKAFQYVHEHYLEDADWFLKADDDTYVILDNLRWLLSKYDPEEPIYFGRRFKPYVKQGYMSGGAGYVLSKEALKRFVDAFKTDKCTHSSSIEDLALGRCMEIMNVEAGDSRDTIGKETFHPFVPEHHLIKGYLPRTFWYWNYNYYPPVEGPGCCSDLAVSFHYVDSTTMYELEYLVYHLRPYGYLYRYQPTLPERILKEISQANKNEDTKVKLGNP

As for `C[n+]1ccn(CCCCCCCCCCCCCCCCCCCCn2cc[n+](C)c2)c1`, the inhibition entry in assay [1] and in assay [3] was “inactive” each time. In addition, the inhibition is below 1% in assay [2]; 100% in [4]; 80% and 94.4% in assay [5]; 40.7% and 54% in [6]; below 1% in assay [7]; below 1% in the assay listed under Homo sapiens. Moreover, the inhibition in assay [8] is 40.7% and 54%.
